Myeloid diff 2: compounds promoting myeloid differentiation | ER-HoxA9 myeloid progenitors, lysozyme-GFP differentiation, flow cytometry | calls only at 10 µM | 360,000 tested, 1% active;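 active = normalized GFP-positive differentiation at or above the plate's own cutoff, the solvent-only control mean plus 3 SD; inconclusive = no clear call, values can overlap the other calls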;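 note: cells exposed to compound for four days before flow analysis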
CASP6 VEID inh: caspase-6 (human) enzyme inhibition; P55212; purified caspase-6, Z-VEID-R110 cleavage fluorescence; inhibition, % at 12.5 µM; 350,000 tested, 0.53% active; AID 686996;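 active = mean inhibition across replicates at least about 35%, with every replicate also reaching that limit, limit read from the data; inconclusive = only one of the two criteria met; inactive = neither criterion met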;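 note: 0% = median of neutral control wells and 100% = no fluorescence left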
Target sequence (P55212 24-179 limits assumed): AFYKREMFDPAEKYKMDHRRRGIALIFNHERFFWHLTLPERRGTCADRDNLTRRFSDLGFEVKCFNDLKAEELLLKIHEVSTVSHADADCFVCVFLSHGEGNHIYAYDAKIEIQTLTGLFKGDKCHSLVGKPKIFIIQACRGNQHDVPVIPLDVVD
Target sequence (P55212 194-293 limits assumed): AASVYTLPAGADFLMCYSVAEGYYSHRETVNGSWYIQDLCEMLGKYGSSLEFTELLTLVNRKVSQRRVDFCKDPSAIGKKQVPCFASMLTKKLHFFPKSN
T cell modulator: T cell immune modulation candidate | 2C CD8+ T cell-vesicle binding, flow cytometry; active compounds read low | response (vesicle binding), % at 7 µM | 330,000 tested, 0.068% active | AID 2052;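 active = response, share of CD8 T cells binding vesicles, and their 90th percentile fluorescence all below set limits, cut at about 80% in these data, passing the limit was not always enough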;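 note: values below 100% mean blocked vesicle binding to the CD8+ T cells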
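Assay system – 2C mouse CD8+ T cells · Also added – QL9-loaded Drosophila micro-vesicles · Timing – Cell–vesicle co-incubation 1.5 h at 37 °C, staining 20 min on ice · Signal – flow cytometry of vesicle-bound cells · Measure – percent CD8+ FL2 mean versus row control · Controls – Peptide-free naked vesicles (low) and QL9 vesicles with 0.7% DMSO vehicle (high)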
Vif imaging: HIV Vif inhibition | HEK293T cells, Vif self-association by quenched fluorescence, imaging, 24 h | 340,000 tested, 0.35% active | inhibition, % at 7.49 µM; in the data active = inhibition above about 50%, passing the limit was not always enough; inconclusive = no clear call, values can overlap the other calls; inactive = below about 31%
Myeloid diff CP1: promotes myeloid progenitor differentiation; shares compounds with Myeloid diff 2; ER-HoxA9 myeloid progenitors, GFP/Mac1 double-positive flow; calls only; 2,300 tested, 2% active; AID 651706;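 active = share of green or green-and-red cells above 9 and 9% in run 1 or 4 and 3% in run 2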
GFP autofluor: compound fluorescence in myeloid differentiation counter-screen. AID 651707. fluorescence response, % (no concentration beside the values). 2,300 tested, 7.4% active. shares compounds with Myeloid diff 2. ER-HoxA9 myeloid progenitors, no estrogen, GFP autofluorescence flow cytometry; vehicle wells 0%, positive control 100%;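 active = over 5% cells positive for green fluorescent reporter, or over 2% positive for both it and APC stain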;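 note: range taken on the double positive population between DMSO and positive control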
Numbers without * were called inactive; i = inactive; ? = inconclusive; / = no result shown; + = active, no number. Compounds with a hit are over-represented: about 1.4% of the library has one in this group of screens.

SMILES	Myeloid diff 2	CASP6 VEID inh	T cell modulator	Vif imaging	Myeloid diff CP1	GFP autofluor
O=C(CC1C(=O)NCCN1Cc1cccc(Oc2ccccc2)c1)NCCc1ccccn1 (centres undefined)	+	-4.4	319.0	-2.1	i	0.3
CC1=Nc2ccc3ccccc3c2C1(C)C	+	-1.6	323.7	53.0*	i	0.0
CC1CC(C)CN(CCCNC(=O)CCC(=O)N2CCOc3ccccc32)C1 (centres undefined)	i	-9.5	568.2	-0.3	i	0.0
COc1ccc(-n2c(=S)[nH]c3cc(C(=O)Nc4ccc(C)c(F)c4)ccc3c2=O)c(OC)c1	+	2.2	354.2	-8.3	i	0.0
COC(=O)/N=C/c1c(NCc2ccccc2)nc2c(C)cccn2c1=O	i	/	713.3	-5.6	/	/
COc1cccc(-c2cnc3c(c2)C(=O)N([C@H](C)CO)C[C@@H](C)[C@H](CN(C)Cc2ccncc2)O3)c1	/	-2.3	/	/	/	/
O=C(N[C@@H](Cc1ccccc1)C(=O)Nc1ccc(F)cc1)C1CCNCC1	i	-3.6	283.6	0.6	/	/
CO[C@@H]1CN(C)C(=O)c2cc(NC(=O)NC(C)C)ccc2OC[C@H](C)N(C(=O)CC2CC2)C[C@@H]1C	/	-2.0	/	/	/	/
CCCCCC(=O)NNC(=O)c1ccc(F)cc1	i	/	267.6	6.8	/	/
CC1(C)CC(=O)C=C(C#CC2(O)CCCCC2)C1	?	8.2	/	5.4	i	0.0
COc1ccc(CN(C)C[C@@H]2Oc3c(NC(=O)CCCCCC(=O)Nc4ccccc4N)cccc3C(=O)N([C@@H](C)CO)C[C@H]2C)cc1	/	-3.8	/	/	/	/
Cc1cc(=O)oc2ccc(OCc3ccccc3)cc12	i	2.1	595.3	6.4	/	/
COc1ccc(-c2cc(C(=O)OCC(=O)NC3CC3)c3ccccc3n2)cc1	i	-3.2	592.5	-7.9	/	/
Cn1c(=O)c2cc(S(=O)(=O)NC(Cc3ccccc3)C(=O)NCc3ccco3)ccc2n(C)c1=O (centres undefined)	i	0.7	682.4	-0.9	i	0.2
COc1ccccc1NC(=O)Nc1c(C)n(C)n(-c2ccccc2)c1=O	i	/	326.7	3.2	i	0.0
O=C(N/N=C/CCc1ccccc1)c1ccc(CN2c3cccc4cccc(c34)S2(=O)=O)cc1	i	/	413.1	2.1	i	0.4
COc1cccc(/C(O)=C/c2nc3ccc(C(=O)NCCc4ccc(Cl)cc4)cc3[nH]c2=O)c1	+	1.8	/	-1.8	i	0.0
Cc1ccc2c(c1)S/C(=C\c1cccc[n+]1C)N2CCO	+	-2.5	346.2	11.2	i	68.1*
COc1ccc(-c2cc(C(=O)OCC(=O)N3CCOCC3)c3ccccc3n2)cc1	i	-0.5	i	-0.2	/	/
CO[C@@H]1CN(C)C(=O)c2ccc(NC(=O)CC(F)(F)F)cc2OC[C@@H](C)N(C(=O)C2CC2)C[C@@H]1C	/	-0.7	/	/	/	/
Cc1ccc(/C=C/C(=O)N2CCc3ccccc32)o1	i	/	188.0	1.0	i	0.0
C[C@@H]1CN([C@@H](C)CO)S(=O)(=O)c2ccc(C3=CCCCC3)cc2O[C@@H]1CN(C)S(=O)(=O)c1ccc(F)cc1	/	1.3	/	/	/	/
Cc1[nH]n(-c2ccccc2)c(=O)c1C(=O)c1cccc(F)c1	i	2.2	272.5	-0.3	i	0.3
COC(=O)/C(=C/Nc1ccccc1)[N+](=O)[O-]	/	/	729.3	-1.0	i	2.4
COc1ccc(-c2ccc(C(=O)NCc3ccc(N4CCN(C)CC4)cc3)c3occc23)c(C)c1	+	0.4	/	-21.4	i	0.5
SMILES	Myeloid diff 2	CASP6 VEID inh	T cell modulator	Vif imaging	Myeloid diff CP1	GFP autofluor
COc1ccc(/C=C2\SC(=S)N(CCC(=O)NC3CCCC3)C2=O)cc1OC	i	-0.7	170.5	6.1	i	0.0
O=C(CN1CCCc2ccccc21)Nc1cc(S(=O)(=O)N2CCCC2)ccc1Cl	i	1.8	168.3	2.3	/	/
CCn1c(-c2ccccc2Cl)nn(CC(=O)Nc2cc(Cl)ccc2Cl)c1=S	i	/	299.7	-13.5	i	0.0
C[C@H](CO)N1C[C@H](C)[C@@H](CN(C)Cc2cccc(C(=O)O)c2)Oc2ncc(-c3ccccc3F)cc2C1=O	/	2.7	/	/	/	/
O=C(c1ccco1)N1CC2(CC(c3ccc(Cl)cc3)=NO2)CN1Cc1ccc(Br)cc1 (centres undefined)	i	-3.2	/	-4.5	i	0.0
COCC(=O)Nc1ccc2c(c1)C(=O)N(C)C[C@H](OC)[C@H](C)CN(Cc1ccccc1)[C@@H](C)CO2	/	-1.3	/	/	/	/
O=C(N[C@@H]1C[C@@H]2O[C@@H](CO)CC[C@@H]2O[C@@H]1CCc1ccc(C#Cc2ccccc2)cc1)c1ccccn1	/	-0.3	/	/	/	/
C[C@@H]1CN([C@H](C)CO)C(=O)c2cc(NC(=O)NC3CCCCC3)ccc2O[C@@H](C)CCCCO[C@H]1CN(C)Cc1ccccc1	/	-1.8	/	/	/	/
CC[C@@]1(C(=O)OC)N[C@H](CN(C)C(=O)C2CCCCC2)[C@@H]2C(=O)N(C)C(=O)[C@@H]21	i	/	164.0	-2.3	i	0.0
COc1ccc(S(=O)(=O)N2C[C@@H](O)COC[C@@H]3O[C@@H](CC(=O)NCc4ccc(Cl)c(Cl)c4)CC[C@H]32)cc1	/	1.0	/	/	/	/
Cc1cccc(N2CCN(S(=O)(=O)c3c(C)[nH]c(=O)[nH]c3=O)CC2)c1C	i	/	i	-2.1	i	0.3
CCCNC(=O)C[C@H]1CC[C@H]2[C@@H](COC[C@@H](O)CN2C(=O)Nc2c(C)noc2C)O1	/	1.1	/	/	/	/
CCCNS(=O)(=O)c1cccc(C(=O)NC2CCCc3ccccc32)c1 (centres undefined)	i	/	299.5	-4.5	i	0.3
O=C(Nc1nc(-c2ccc(Cl)cc2)cs1)C1=COCCO1	i	-4.8	283.0	-4.6	i	0.0
CC1(C)O[C@@H]2[C@H](O1)[C@@H](COS(=O)(=O)O)O[C@H]2n1cc(Br)c(=O)[nH]c1=O	+	-2.9	381.6	-1.3	i	0.0
CSc1nc(C)cc(C)c1C#N	+	/	138.1	-2.9	i	0.3
CCOc1ccc(C(=O)N2CCC(C(=O)c3ccc4c(c3)OCCO4)CC2)cc1	i	/	/	-8.7	i	0.0
COc1cc(CNc2ccc3[nH]c(=O)[nH]c3c2)ccc1OCc1ccccc1Cl	i	-1.0	96.1	25.8	i	0.3
CN(C)CCCNC(=O)C[C@@H]1CC[C@H]2[C@@H](COC[C@@H](O)CN2CC2CCCCC2)O1	/	-0.2	/	/	/	/
CCc1nnc(NS(=O)(=O)c2ccc(NC(=S)NC(=O)c3cccnc3)cc2)s1	+	3.7	299.9	1.7	i	0.6
Cn1c(N=Nc2ccccc2)nc2ccccc21	i	39.1*	344.5	-3.8	i	0.3
Cn1cnnc1Sc1nc2ccccc2nc1NS(=O)(=O)c1ccccc1	i	/	494.1	23.8	i	0.3
C/C=C/c1cnc2c(c1)C(=O)N([C@H](C)CO)C[C@@H](C)[C@@H](CN(C)C(=O)Nc1ccc(F)cc1)O2	/	-1.1	/	/	/	/

High-throughput results as filed in PubChem BioAssay.
